*1 amine or outer side, *2 acyl side, *3 side chain or, on linkers, in order; H or OH if unused. Where a SMILES comes first, the peptide text is derived from it. Bridges are numbered along the chain shown (N, C = ends). [ ]: non-standard residue; d: D form. Pro(trans-4-NH2) = O=C([C@@H]1C[C@@H](N[*:3])CN1[*:1])[*:2]
Legend:
Integrin alpha-V/beta-3 [1] = target: T1, Integrin alpha-V/beta-3 (Homo sapiens, UniProt P05106+P06756); assay: Displacement of [125I]echistatin from human integrin alpha-V-beta-3 receptor by solid phase assay; format: protein-complex assay
Outline: (§1)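 Competitive binding to purified human integrin protein (αVβ3 or αVβ5) measured as inhibition of [¹²⁵I]-echistatin specific binding over a range of inhibitor concentrations. Each point is the mean ± SEM of triplicate determinations, and IC50 is read from the inhibition curves.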
Target sequence in this assay (P05106 27-788 limits assumed): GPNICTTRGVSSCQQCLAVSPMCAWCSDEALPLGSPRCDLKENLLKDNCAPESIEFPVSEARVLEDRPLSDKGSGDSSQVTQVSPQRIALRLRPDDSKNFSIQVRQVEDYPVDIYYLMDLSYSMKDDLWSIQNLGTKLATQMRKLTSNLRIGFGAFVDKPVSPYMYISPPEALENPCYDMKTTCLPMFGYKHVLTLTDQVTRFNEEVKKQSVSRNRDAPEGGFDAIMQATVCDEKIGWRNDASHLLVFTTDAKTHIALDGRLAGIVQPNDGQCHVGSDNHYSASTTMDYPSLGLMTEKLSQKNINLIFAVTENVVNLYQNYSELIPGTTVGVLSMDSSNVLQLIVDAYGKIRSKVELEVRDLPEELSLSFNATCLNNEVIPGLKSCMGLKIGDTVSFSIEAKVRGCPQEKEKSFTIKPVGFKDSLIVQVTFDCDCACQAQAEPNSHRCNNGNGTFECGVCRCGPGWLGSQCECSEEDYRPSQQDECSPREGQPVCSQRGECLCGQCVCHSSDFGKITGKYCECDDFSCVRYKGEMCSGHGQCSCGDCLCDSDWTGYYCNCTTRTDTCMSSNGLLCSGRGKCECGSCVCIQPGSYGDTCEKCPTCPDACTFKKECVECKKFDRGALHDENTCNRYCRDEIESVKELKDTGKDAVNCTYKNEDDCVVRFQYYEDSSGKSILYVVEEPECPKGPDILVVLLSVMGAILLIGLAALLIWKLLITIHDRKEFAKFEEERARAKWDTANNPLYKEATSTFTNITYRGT
Target sequence in this assay (P06756 31-889 limits assumed): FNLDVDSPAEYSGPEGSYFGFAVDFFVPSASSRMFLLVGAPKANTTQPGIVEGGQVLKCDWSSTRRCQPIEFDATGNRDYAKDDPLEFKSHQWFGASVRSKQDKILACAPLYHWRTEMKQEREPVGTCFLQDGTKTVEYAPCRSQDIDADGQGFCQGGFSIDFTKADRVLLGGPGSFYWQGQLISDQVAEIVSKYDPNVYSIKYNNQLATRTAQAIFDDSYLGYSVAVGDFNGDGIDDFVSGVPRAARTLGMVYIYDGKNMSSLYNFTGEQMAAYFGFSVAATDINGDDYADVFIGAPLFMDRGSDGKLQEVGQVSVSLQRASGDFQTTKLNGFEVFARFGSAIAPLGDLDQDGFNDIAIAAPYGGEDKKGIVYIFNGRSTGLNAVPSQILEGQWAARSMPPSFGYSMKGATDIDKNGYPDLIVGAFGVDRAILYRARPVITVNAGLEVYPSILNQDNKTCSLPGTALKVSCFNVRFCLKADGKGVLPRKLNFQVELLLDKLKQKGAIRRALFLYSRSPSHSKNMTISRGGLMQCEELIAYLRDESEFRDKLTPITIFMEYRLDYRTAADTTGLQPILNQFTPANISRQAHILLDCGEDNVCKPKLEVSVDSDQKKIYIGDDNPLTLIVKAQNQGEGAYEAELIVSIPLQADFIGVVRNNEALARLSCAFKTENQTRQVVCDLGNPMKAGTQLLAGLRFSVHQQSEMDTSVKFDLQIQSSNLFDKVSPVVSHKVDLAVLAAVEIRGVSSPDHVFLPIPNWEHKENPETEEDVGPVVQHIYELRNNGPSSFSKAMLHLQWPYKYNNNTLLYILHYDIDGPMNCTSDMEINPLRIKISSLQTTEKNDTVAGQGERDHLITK
Target sequence in this assay (P06756 891-1048 limits assumed): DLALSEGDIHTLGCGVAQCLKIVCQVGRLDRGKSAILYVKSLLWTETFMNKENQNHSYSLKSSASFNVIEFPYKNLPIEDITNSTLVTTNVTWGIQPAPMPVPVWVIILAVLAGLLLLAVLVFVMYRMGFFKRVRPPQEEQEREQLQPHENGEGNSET

Integrin alpha-V/beta-3 [2] = target: T1, Integrin alpha-V/beta-3; assay: Displacement of [125I]echistatin from human integrin alpha-V-beta-3 receptor low affinity state by solid phase assay; format: protein-complex assay
Target sequence in this assay (P05106 27-788 limits assumed): as the sequence (P05106 27-788 limits assumed) above
Target sequence in this assay (P06756 31-889 limits assumed): as the sequence (P06756 31-889 limits assumed) above
Target sequence in this assay (P06756 891-1048 limits assumed): as the sequence (P06756 891-1048 limits assumed) above

Integrin alpha-V/beta-3 [3] = target: T1, Integrin alpha-V/beta-3; assay: Displacement of [125I]echistatin from human integrin alpha-V-beta-3 receptor high affinity state by solid phase assay relative to control; format: protein-complex assay; design: concentration or dose not given beside the values; conditions: concentration not given here
Outline: (§2)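 Competition for [125I]-echistatin specific binding to purified human αvβ3 or αvβ5 integrin protein. Inhibition was plotted against test compound concentration. Each point is the mean ± SEM of triplicate determinations.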

Integrin alpha-V/beta-3 [4] = target: T1, Integrin alpha-V/beta-3; assay: Displacement of [125I]echistatin from human integrin alpha-V-beta-3 receptor low affinity state by solid phase assay relative to control; format: protein-complex assay; design: concentration or dose not given beside the values; conditions: concentration not given here; outline: as §2
Integrin alpha-V/beta-5 [5] = target: T2, Integrin alpha-V/beta-5 (Homo sapiens, UniProt P06756+P18084); assay: Displacement of [125I]echistatin from human integrin alpha-V-beta-5 receptor by solid phase assay; format: protein-complex assay; outline: as §1
Target sequence in this assay (P06756 31-889 limits assumed): as the sequence (P06756 31-889 limits assumed) above
Target sequence in this assay (P06756 891-1048 limits assumed): as the sequence (P06756 891-1048 limits assumed) above
Target sequence in this assay (P18084 24-799 limits assumed): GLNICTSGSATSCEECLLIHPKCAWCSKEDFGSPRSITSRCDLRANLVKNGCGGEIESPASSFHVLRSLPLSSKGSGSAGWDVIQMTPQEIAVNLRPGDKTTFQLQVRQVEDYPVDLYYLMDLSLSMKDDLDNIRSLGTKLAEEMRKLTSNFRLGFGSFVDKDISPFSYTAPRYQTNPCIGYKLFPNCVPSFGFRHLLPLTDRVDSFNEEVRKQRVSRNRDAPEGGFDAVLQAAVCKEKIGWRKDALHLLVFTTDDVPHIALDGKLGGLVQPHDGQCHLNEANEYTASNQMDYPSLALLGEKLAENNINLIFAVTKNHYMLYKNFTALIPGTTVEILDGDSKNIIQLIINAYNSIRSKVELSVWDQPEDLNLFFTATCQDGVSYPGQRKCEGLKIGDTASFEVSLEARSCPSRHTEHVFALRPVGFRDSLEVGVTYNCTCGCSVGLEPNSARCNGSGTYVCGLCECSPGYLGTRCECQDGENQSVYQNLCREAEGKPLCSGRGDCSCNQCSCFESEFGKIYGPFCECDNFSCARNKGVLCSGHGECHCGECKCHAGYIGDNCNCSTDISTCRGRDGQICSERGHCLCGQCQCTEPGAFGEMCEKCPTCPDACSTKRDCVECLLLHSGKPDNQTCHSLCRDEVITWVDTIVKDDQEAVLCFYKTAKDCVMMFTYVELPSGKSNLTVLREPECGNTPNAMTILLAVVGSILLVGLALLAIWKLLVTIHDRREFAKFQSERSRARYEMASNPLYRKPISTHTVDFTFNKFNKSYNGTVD

Integrin alpha-V/beta-5 [6] = target: T2, Integrin alpha-V/beta-5; assay: Displacement of [125I]echistatin from human integrin alpha-V-beta-5 receptor low affinity state by solid phase assay; format: protein-complex assay
Target sequence in this assay (P06756 31-889 limits assumed): as the sequence (P06756 31-889 limits assumed) above
Target sequence in this assay (P06756 891-1048 limits assumed): as the sequence (P06756 891-1048 limits assumed) above
Target sequence in this assay (P18084 24-799 limits assumed): as the sequence (P18084 24-799 limits assumed) above

Integrin alpha-V/beta-5 [7] = target: T2, Integrin alpha-V/beta-5; assay: Displacement of [125I]echistatin from human integrin alpha-V-beta-5 receptor high affinity state by solid phase assay relative to control; format: protein-complex assay; conditions: concentration not given here
Integrin alpha-V/beta-5 [8] = target: T2, Integrin alpha-V/beta-5; assay: Displacement of [125I]echistatin from human integrin alpha-V-beta-5 receptor low affinity state by solid phase assay relative to control; format: protein-complex assay; conditions: concentration not given here
Integrin alpha-V/beta-3 [9] = target: T1, Integrin alpha-V/beta-3; assay: Inhibition of human integrin alpha-v-beta-3 receptor mediated WM115 cell adhesion to vitronectin; format: cell-based, WM-115
Target sequence in this assay (P05106 27-788 limits assumed): as the sequence (P05106 27-788 limits assumed) above
Target sequence in this assay (P06756 31-889 limits assumed): as the sequence (P06756 31-889 limits assumed) above
Target sequence in this assay (P06756 891-1048 limits assumed): as the sequence (P06756 891-1048 limits assumed) above

Integrin alpha-5/beta-1 [10] = target: T3, Integrin alpha-5/beta-1 (Homo sapiens, UniProt P05556+P08648); assay: Inhibition of human integrin alpha5beta1 receptor mediated K562 cell adhesion to vitronectin; format: cell-based
Integrin alpha-V/beta-3 [11] = target: T1, Integrin alpha-V/beta-3; assay: Inhibition of human integrin alpha-V-beta-3 receptor mediated K562 cell adhesion to vitronectin; format: cell-based
Target sequence in this assay (P05106 27-788 limits assumed): as the sequence (P05106 27-788 limits assumed) above
Target sequence in this assay (P06756 31-889 limits assumed): as the sequence (P06756 31-889 limits assumed) above
Target sequence in this assay (P06756 891-1048 limits assumed): as the sequence (P06756 891-1048 limits assumed) above

Integrin alpha-5/beta-1 [12] = target: T3, Integrin alpha-5/beta-1; assay: Inhibition of human integrin alpha-5-beta-1 receptor mediated WM115 cell adhesion to vitronectin; format: cell-based, WM-115

## CCC(=O)N1C[C@@H]2C[C@H]1C(=O)N[C@@H](CCCN=C(N)N)C(=O)NCC(=O)N[C@@H](CC(=O)O)C(=O)N2
Integrin alpha-V/beta-3 [1]
  IC50: 5.6 nM
Integrin alpha-V/beta-3 [2]
  IC50: 251 nM

## N=C(N)NCCC[C@@H]1NC(=O)[C@@H]2C[C@@H](CN2C(=O)c2ccccc2)NC(=O)[C@H](CC(=O)O)NC(=O)CNC1=O
Integrin alpha-V/beta-3 [3]
  inhibition: 57.8%
Integrin alpha-V/beta-3 [4]
  inhibition: 42.2%

## N=C(N)NCCC[C@@H]1NC(=O)[C@@H]2CC[C@H](C2)NC(=O)[C@H](CC(=O)O)NC(=O)CNC1=O
Integrin alpha-V/beta-3 [1]
  IC50: 0.26 nM
Integrin alpha-V/beta-5 [5]
  IC50: 1.12 nM

## N=C(N)NCCC[C@@H]1NC(=O)[C@@H]2C[C@H](CN2)NC(=O)[C@H](CC(=O)O)NC(=O)CNC1=O (H-[Pro(trans-4-NH2)]RGD; lactam 1-C)
Integrin alpha-V/beta-3 [3]
  inhibition: 84.5%
Integrin alpha-V/beta-3 [4]
  inhibition: 15.5%

## CCCCCCCN1C[C@@H]2C[C@H]1C(=O)N[C@@H](CCCN=C(N)N)C(=O)NCC(=O)N[C@@H](CC(=O)O)C(=O)N2
Integrin alpha-V/beta-3 [1]
  IC50: 2.84 nM
Integrin alpha-V/beta-3 [2]
  IC50: 178 nM
Integrin alpha-V/beta-5 [6]
  IC50: 62.3 nM
Integrin alpha-V/beta-5 [5]
  IC50: 36.1 nM

## CCC(=O)N1C[C@@H]2C[C@H]1C(=O)N[C@@H](CCCNC(=N)N)C(=O)NCC(=O)N[C@@H](CC(=O)O)C(=O)N2
Integrin alpha-V/beta-3 [3]
  inhibition: 42.1%
Integrin alpha-V/beta-3 [4]
  inhibition: 57.9%

## NC(N)=NCCC[C@@H]1NC(=O)[C@@H]2C[C@@H](CN2C(=O)c2ccccc2)NC(=O)[C@H](CC(=O)O)NC(=O)CNC1=O
Integrin alpha-V/beta-3 [1]
  IC50: 5.15 nM
Integrin alpha-V/beta-3 [2]
  IC50: 600 nM

## CCCCCCCN1C[C@@H]2C[C@H]1C(=O)N[C@@H](CCCNC(=N)N)C(=O)NCC(=O)N[C@@H](CC(=O)O)C(=O)N2
Integrin alpha-V/beta-5 [7]
  inhibition: 29%
Integrin alpha-V/beta-5 [8]
  inhibition: 71%
Integrin alpha-V/beta-3 [3]
  inhibition: 53.7%
Integrin alpha-V/beta-3 [4]
  inhibition: 46.3%

## NC(N)=NCCC[C@@H]1NC(=O)[C@@H]2C[C@H](CN2C(=O)c2ccccc2)NC(=O)[C@H](CC(=O)O)NC(=O)CNC1=O
Integrin alpha-V/beta-3 [1]
  IC50: 174 nM
Integrin alpha-V/beta-3 [2]
  IC50: 327 nM

## COC(=O)[C@H]1[C@@H]2NC(=O)[C@H](CC(=O)O)NC(=O)CNC(=O)[C@H](CCCNC(=N)N)NC(=O)[C@H](C(C)C)NC(=O)[C@@H]21
Integrin alpha-V/beta-3 [9]
  IC50: 20 nM
Integrin alpha-5/beta-1 [10]
  IC50: 1500 nM
Integrin alpha-V/beta-3 [11]
  IC50: 20 nM
Integrin alpha-5/beta-1 [12]
  IC50: 1500 nM

## N=C(N)NCCC[C@@H]1NC(=O)[C@@H]2C[C@H](CN2C(=O)c2ccccc2)NC(=O)[C@H](CC(=O)O)NC(=O)CNC1=O
Integrin alpha-V/beta-3 [3]
  inhibition: 31.6%
Integrin alpha-V/beta-3 [4]
  inhibition: 68.4%

## NC(N)=NCCC[C@@H]1NC(=O)CNC(=O)[C@@H](CC(=O)O)N[C@H]2CCC[C@H]3CC[C@H](C1=O)N3C2=O
Integrin alpha-V/beta-3 [1]
  IC50: 5.64 nM
Integrin alpha-V/beta-5 [5]
  IC50: 0.9 nM

Reference: ChEMBL document CHEMBL1142302, “Discovery of subnanomolar arginine-glycine-aspartate-based alphaVbeta3/alphaVbeta5 integrin binders embedding 4-aminoproline residues” (J Med Chem, 2008)
